ChEMBL document CHEMBL5223168, “Using Imidazo[2,1-b][1,3,4]thiadiazol Skeleton to Design and Synthesize Novel MNK Inhibitors” (ACS Med Chem Lett, 2023)
Active and inactive are the calls of the source. The rule behind the calls is not given here.

Assays:
[1] = test system: MAP kinase-interacting kinase MNK1/2 (Homo sapiens); test: Inhibition of MNK in human A549 cells assessed as reduction in TNF-alpha level at 1 to 10 uM incubated for 48 hrs by ELISA; conditions: dose 1-10 µM
mTORC2 (Homo sapiens) = mTORC2 (Homo sapiens) (UniProt P42345+Q6R327+Q9BVC4+Q9BPZ7); test: Inhibition of mTORC2 in human LNCaP C4-2B cells assessed as inhibition of phosphorylation of AKT at Ser473 at 5 uM incubated for 2 hrs by Western blot analysis; type: cell-based
Procedure, shortened: (§1)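 C4-2B prostate cancer cells treated with inhibitor; lysates probed by Western blot for p-eIF4E, p-S6K (Thr389), p-rpS6 (Ser240/244) and p-AKT (Ser473).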

[2] = Cmax in mouse at 50 mg/kg, po and measured upto 24 hrs; type: ADME, organism-based; set-up: dose 50 mg/kg, time < 24 hrs, route po; conditions: in vivo
[3] = biological target: Mitogen-activated protein kinase 9 (Homo sapiens) (UniProt P45984); test: Inhibition of JNK2 (unknown origin) at 3 uM in presence of ATP by kinase assay
Mitogen-activated protein kinase 9 (Homo sapiens), sequence (P45984 whole entry, looked up): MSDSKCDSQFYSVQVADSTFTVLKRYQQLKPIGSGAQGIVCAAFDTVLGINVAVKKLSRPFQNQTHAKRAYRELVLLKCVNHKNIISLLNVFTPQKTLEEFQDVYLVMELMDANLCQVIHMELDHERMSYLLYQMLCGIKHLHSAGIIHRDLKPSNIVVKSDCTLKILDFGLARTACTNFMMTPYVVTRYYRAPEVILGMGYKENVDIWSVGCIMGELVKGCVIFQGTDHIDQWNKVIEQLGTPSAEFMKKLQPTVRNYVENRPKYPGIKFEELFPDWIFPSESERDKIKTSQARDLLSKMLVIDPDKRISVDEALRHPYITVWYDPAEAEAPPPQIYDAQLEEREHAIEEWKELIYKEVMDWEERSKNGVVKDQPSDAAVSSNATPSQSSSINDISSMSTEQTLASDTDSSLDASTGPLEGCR

[4] = biological target: T1, MAP kinase-interacting serine/threonine-protein kinase 1 (Homo sapiens, UniProt Q9BUB5); test: Inhibition of MNK1 (unknown origin) at 3 uM in presence of ATP by kinase assay
Procedure, shortened: (§2)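 Single-point kinase profiling: inhibitor tested at 3 μM against a panel of 60 kinases from different families, activity presented as heatmap.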
Target sequence in this assay (Q9BUB5 whole entry, looked up): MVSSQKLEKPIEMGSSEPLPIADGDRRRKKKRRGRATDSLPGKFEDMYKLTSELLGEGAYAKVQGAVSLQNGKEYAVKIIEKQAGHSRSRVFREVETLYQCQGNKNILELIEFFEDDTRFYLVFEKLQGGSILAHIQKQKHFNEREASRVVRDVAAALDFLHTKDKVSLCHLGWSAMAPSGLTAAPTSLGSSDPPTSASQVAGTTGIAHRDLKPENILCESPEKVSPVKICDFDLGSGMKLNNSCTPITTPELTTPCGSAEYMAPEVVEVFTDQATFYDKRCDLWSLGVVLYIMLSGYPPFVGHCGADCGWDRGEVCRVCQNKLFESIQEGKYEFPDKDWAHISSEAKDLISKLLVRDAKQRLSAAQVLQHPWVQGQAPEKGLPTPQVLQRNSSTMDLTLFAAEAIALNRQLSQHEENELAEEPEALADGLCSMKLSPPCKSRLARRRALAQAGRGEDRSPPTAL

[5] = test system: MAP kinase-interacting kinase MNK1/2 (Homo sapiens); test: Inhibition of MNK in human NCI-H1299 cells assessed as inhibition of eIF4E phosphorylation at 3 uM incubated for 2 hrs by Western blot analysis
[6] = AUC (0-t) in mouse at 25 mg/kg, iv and measured upto 24 hrs; type: ADME, organism-based; set-up: time < 24 hrs, dose 25 mg/kg, route iv; conditions: in vivo
[7] = AUC (0-t) in mouse at 50 mg/kg, po and measured upto 24 hrs; type: ADME, organism-based; set-up: dose 50 mg/kg, time < 24 hrs, route po; conditions: in vivo
A549 [8] = test: Antitumor activity against human A549 cells xenografted in BALB/C nude mouse assessed as reduction in tumor volume at 75 to 150 mg/kg, po QD for 14 days; type: functional, organism-based; conditions: dose 75-150 mg/kg, time 14.0 day
Procedure, shortened: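 A549 xenografts in nude mice; compound given orally once daily at 75 or 150 mg/kg for 14 days, irinotecan reference at 3 mg/kg; tumor growth tracked as T/C ratio (relative tumor proliferation rate); body weight monitored.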

A549 [9] = test: Induction of cell cycle arrest in human A549 cells assessed as accumulation of cells at S phase at 5 uM incubated for 16 hrs by propidium iodide staining based flow cytometry (Rvb=12.8%); type: functional
Homo sapiens = species: Homo sapiens; test: Inhibition of QIK (unknown origin) at 3 uM in presence of ATP by kinase assay
Procedure, shortened: as §2

A549 [10] = test: Induction of cell cycle arrest in human A549 cells assessed as decrease in cyclin D3 level at 5 uM incubated for 24 hrs by Western blot analysis; type: functional, cell-based
Procedure, shortened: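 A549 and MDA-MB-231 cells treated 24 h with 5 μM; lysates resolved by SDS-PAGE and immunoblotted for cyclin B1, cyclin D3 and MMP-3.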

A549 [11] = test: Induction of cell cycle arrest in human A549 cells assessed as accumulation of cells at G0/G1 phase at 5 uM incubated for 20 hrs by propidium iodide staining based flow cytometry (Rvb=70.9%); type: functional
[12] = Tmax in mouse at 25 mg/kg, iv and measured upto 24 hrs; type: ADME, organism-based; conditions: in vivo
[13] = test system: MAP kinase-interacting kinase MNK1/2 (Homo sapiens); test: Inhibition of MNK in human A549 cells assessed as reduction in IL-8 level at 1 to 10 uM incubated for 48 hrs by ELISA; conditions: dose 1-10 µM
mTORC1 (Homo sapiens) [14] = biological target: T2, mTORC1 (Homo sapiens) (UniProt P42345+Q8N122+Q9BVC4); test: Inhibition of mTORC1 in human LNCaP C4-2B cells assessed as inhibition of phosphorylation of rpS6 at Ser240/244 at 5 uM incubated for 2 hrs by Western blot analysis; type: cell-based
Procedure, shortened: as §1

[15] = test system: MAP kinase-interacting kinase MNK1/2 (Homo sapiens); test: Inhibition of MNK in human A549 cells assessed as inhibition of eIF4E phosphorylation at 3 uM incubated for 2 hrs by Western blot analysis
A549 [16] = test: Induction of cell cycle arrest in human A549 cells assessed as accumulation of cells at S phase at 5 uM incubated for 8 hrs by propidium iodide staining based flow cytometry (Rvb=1.7%); type: functional
mTORC1 (Homo sapiens) [17] = biological target: T2, mTORC1 (Homo sapiens); test: Inhibition of mTORC1 in human LNCaP C4-2B cells assessed as inhibition of phosphorylation of S6K at Thr389 at 5 uM incubated for 2 hrs by Western blot analysis; type: cell-based
Procedure, shortened: as §1

A549 [18] = test: Antiproliferative activity against human A549 cells assessed as reduction in cell viability at 5 uM incubated upto 6 days by trypan blue assay; type: functional, cell-based; conditions: time <= 6.0 day
Procedure, shortened: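 A549 or MDA-MB-231 cells cultured with 5 μM compound for up to 6 days; cell number counted over time; p-eIF4E followed by immunoblot up to 96 h.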

[19] = biological target: T1, MAP kinase-interacting serine/threonine-protein kinase 1; test: Inhibition of MNK1 (unknown origin) incubated for 60 mins using CREB as substrate in presence of ATP by LANCE Ultra kinase assay
Target sequence in this assay (Q9BUB5 whole entry): as the sequence (Q9BUB5 whole entry, looked up) above

[20] = Clearance in mouse at 50 mg/kg, po and measured upto 24 hrs; type: ADME, organism-based; conditions: in vivo
[21] = test system: MAP kinase-interacting kinase MNK1/2 (Homo sapiens); test: Inhibition of MNK in human U-937 cells assessed as inhibition of eIF4E phosphorylation at 10 uM incubated for 2 hrs by Western blot analysis
A549 [22] = test: Induction of cell cycle arrest in human A549 cells assessed as accumulation of cells at S phase at 5 uM incubated for 20 hrs by propidium iodide staining based flow cytometry (Rvb=13.6%); type: functional
[23] = biological target: Dual specificity protein kinase CLK1 (Homo sapiens) (UniProt P49759); test: Inhibition of CLK1 (unknown origin) at 3 uM in presence of ATP by kinase assay
Dual specificity protein kinase CLK1 (Homo sapiens), sequence (P49759 whole entry, looked up): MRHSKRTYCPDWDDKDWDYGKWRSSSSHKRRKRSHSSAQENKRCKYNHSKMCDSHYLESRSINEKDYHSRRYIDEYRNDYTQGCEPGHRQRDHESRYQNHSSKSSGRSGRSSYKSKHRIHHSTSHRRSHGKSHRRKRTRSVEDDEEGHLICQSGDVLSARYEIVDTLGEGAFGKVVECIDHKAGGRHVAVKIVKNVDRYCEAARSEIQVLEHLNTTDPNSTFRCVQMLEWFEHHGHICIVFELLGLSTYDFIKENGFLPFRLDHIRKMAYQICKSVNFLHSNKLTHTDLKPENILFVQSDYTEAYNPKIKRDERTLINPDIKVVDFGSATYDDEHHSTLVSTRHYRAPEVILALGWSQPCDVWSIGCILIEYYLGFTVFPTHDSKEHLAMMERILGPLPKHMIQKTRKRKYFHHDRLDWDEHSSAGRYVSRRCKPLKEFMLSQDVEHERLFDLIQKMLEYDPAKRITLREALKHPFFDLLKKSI

[24] = test system: MAP kinase-interacting kinase MNK1/2 (Mus musculus); test: Inhibition of MNK in wild type mouse MEF cells assessed as inhibition of eIF4E phosphorylation at 3 uM incubated for 2 hrs by Western blot analysis
[25] = Cmax in mouse at 25 mg/kg, iv and measured upto 24 hrs; type: ADME, organism-based; set-up: dose 25 mg/kg, time < 24 hrs, route iv; conditions: in vivo
[26] = biological target: Mitogen-activated protein kinase 8 (Homo sapiens) (UniProt P45983); test: Inhibition of JNK1 (unknown origin) at 3 uM in presence of ATP by kinase assay
Mitogen-activated protein kinase 8 (Homo sapiens), sequence (P45983 whole entry): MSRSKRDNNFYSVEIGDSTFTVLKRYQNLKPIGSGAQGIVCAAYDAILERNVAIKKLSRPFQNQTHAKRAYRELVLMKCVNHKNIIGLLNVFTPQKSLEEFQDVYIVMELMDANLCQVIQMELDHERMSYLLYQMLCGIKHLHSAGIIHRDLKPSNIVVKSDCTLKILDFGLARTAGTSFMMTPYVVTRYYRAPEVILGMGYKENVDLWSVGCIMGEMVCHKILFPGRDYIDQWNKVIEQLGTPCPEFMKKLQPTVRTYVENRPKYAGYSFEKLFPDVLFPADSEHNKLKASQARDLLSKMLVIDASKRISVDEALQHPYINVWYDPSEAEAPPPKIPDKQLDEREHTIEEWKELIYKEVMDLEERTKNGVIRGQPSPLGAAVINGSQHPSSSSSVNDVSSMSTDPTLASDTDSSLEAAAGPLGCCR

[27] = Toxicity in BALB/C nude mouse xenografted with human A549 cells assessed as body weight loss at 75 to 150 mg/kg, po QD for 14 days; type: organism-based; conditions: in vivo, 336 h, dose 75-150 mg/kg, time 14 day
Procedure, shortened: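 A549 xenografts in nude mice dosed orally once daily at 75 or 150 mg/kg for 14 days; body weight monitored for tolerability, irinotecan 3 mg/kg as positive control group.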

[28] = Half life in mouse at 50 mg/kg, po and measured upto 24 hrs; type: ADME, organism-based; conditions: in vivo

For CN1CCN(C(=O)c2ccc(-c3nn4c(-c5ccc(C#N)cc5)cnc4s3)cc2)CC1, the inhibition [1] was “Active”, the inhibition (mTORC2 (Homo sapiens)) was “inactive” and the Cmax [2] was 17200 ng/mL. The inhibition [3] was “Active”, the inhibition [4] was 100% and the inhibition [5] was “Active”. For the same compound, the AUC(0-t) at 24 h [6] was 80900 ng·h/mL, the AUC(0-t) at 24 h [7] was 98500 ng·h/mL and the Activity (A549 [8]) was “Dose-Dependent Effect”. The Activity (A549 [9]) was 5.2%, the inhibition (Homo sapiens) was “Active” and the Activity (A549 [10]) was “Active”. The Activity (A549 [11]) was 91.4%, the Tmax [12] was 4.8 min and the inhibition [13] was “Active”. For the same compound, the inhibition (mTORC1 (Homo sapiens) [14]) was “inactive”, the inhibition [15] was “Active” and the Activity (A549 [16]) was 2.7%. The inhibition (mTORC1 (Homo sapiens) [17]) was “inactive”, the Activity (A549 [18]) was “Active” and the IC50 [19] was 11.5 nM. The CL/F [20] was 8.45 mL/min/kg, the inhibition [21] was “Active” and the Activity (A549 [22]) was 3.3%. For the same compound, the inhibition [23] was “Active”, the inhibition [24] was “Active” and the Cmax [25] was 32100 ng/mL. The inhibition [26] was “Active”, the Activity [27] was less than 10% and the half-life [28] was 4.42 h.
